The values below come from ChEMBL document CHEMBL1138485, “Discovery of inducible nitric oxide synthase (iNOS) inhibitor development candidate KD7332, part 1: Identification of a novel, potent, and selective series of quinolinone iNOS dimerization inhibitors that are orally active in rodent pain models” (J Med Chem, 2009).

Where only a bound is given, the exact number is not on record here.

Chain of Nitric oxide synthase 1 (P29475 whole entry): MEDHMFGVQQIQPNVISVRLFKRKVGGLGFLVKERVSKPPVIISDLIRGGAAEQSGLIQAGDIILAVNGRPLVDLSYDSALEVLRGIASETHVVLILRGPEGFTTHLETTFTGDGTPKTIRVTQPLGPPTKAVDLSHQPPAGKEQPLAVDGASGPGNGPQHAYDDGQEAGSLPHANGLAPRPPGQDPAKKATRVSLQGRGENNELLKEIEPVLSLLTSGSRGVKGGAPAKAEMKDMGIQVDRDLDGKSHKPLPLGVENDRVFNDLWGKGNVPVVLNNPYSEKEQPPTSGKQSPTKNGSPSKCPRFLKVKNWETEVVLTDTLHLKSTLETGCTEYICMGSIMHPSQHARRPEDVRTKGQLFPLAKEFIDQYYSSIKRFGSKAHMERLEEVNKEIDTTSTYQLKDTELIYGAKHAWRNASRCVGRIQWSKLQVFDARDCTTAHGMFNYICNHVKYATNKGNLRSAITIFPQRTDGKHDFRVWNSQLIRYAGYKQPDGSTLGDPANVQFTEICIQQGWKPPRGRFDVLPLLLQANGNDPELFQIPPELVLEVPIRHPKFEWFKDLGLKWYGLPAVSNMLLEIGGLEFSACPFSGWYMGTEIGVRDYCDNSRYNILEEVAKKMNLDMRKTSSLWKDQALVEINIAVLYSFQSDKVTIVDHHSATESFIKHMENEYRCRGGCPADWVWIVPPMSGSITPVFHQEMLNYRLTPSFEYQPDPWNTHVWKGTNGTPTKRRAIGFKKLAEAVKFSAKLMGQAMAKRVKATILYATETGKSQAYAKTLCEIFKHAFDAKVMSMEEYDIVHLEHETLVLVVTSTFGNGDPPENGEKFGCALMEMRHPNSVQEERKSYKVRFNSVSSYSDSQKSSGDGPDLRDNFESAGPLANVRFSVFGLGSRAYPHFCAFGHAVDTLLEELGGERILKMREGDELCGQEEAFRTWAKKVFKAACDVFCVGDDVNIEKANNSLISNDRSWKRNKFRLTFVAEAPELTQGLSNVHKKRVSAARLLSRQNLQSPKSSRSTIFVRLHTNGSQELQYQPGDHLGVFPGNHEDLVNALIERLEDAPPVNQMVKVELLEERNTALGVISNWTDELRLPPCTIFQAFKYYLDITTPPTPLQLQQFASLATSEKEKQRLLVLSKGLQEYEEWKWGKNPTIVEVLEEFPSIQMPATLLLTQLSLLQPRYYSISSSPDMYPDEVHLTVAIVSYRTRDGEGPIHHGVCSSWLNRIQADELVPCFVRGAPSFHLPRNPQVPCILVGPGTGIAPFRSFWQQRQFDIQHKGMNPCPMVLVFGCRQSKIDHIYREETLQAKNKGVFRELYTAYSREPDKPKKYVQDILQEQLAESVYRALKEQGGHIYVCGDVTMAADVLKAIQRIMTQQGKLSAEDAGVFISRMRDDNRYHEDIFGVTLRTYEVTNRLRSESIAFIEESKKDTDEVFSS

System in the first data set: not listed separately
Briefly: Drug level in LPS-challenged BALB/c mouse plasma at 30 mg/kg, po after 6 hrs. Format: ADME, organism-based. Further details: dose 30 mg/kg, route oral. In outline:
(§1)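 Male Balb/c mice were dosed by oral gavage (90% PEG/5% Tween 80/5% PVP + 90% CMC (0.5% w/v)) at t = 0 h, 30 mg/kg for single-dose lines. LPS 10 mg/kg ip in 0.9% NaCl followed immediately. At 6 h, EDTA plasma was taken for nitrate and drug levels. Nitrate reduction is relative to vehicle; ED50 came from full oral dose-response.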
For the molecule `Cc1ncsc1C(=O)N(Cc1cc(=O)[nH]c2c(F)cccc12)c1cccc(Cl)c1`, the concentration at 6 h turned out to be 77 ng/mL.
Take `Cc1ncsc1C(=O)N(Cc1c[n+]([O-])cc2c(F)c(F)ccc12)c1cccc(Cl)c1`: the concentration at 6 h worked out at 20 ng/mL.
Take `Cn1cncc1C(=O)N(Cc1cc(=O)[nH]c2c(F)c(F)ccc12)c1cccc(Cl)c1`: the concentration at 6 h amounted to 18 ng/mL.
Same read-out and setting: the same measure for `CC(C)C(=O)N(Cc1cc(=O)[nH]c2c(F)cccc12)c1cccc(Cl)c1`: 21 ng/mL; for `Cc1ncsc1C(=O)N(Cc1cc(=O)[nH]c2c(F)c(F)ccc12)c1cccc(Cl)c1`: 8 ng/mL.
Consider `CC1=C(C(=O)N(Cc2cc(=O)[nH]c3c(F)c(F)ccc23)c2cccc(Cl)c2)CNCC1`, for which the concentration at 6 h was 63 ng/mL.

The next data set concerns the target T1, Cytochrome P450 1A2 (Homo sapiens, UniProt P05177).
T1 sequence (P05177 whole entry): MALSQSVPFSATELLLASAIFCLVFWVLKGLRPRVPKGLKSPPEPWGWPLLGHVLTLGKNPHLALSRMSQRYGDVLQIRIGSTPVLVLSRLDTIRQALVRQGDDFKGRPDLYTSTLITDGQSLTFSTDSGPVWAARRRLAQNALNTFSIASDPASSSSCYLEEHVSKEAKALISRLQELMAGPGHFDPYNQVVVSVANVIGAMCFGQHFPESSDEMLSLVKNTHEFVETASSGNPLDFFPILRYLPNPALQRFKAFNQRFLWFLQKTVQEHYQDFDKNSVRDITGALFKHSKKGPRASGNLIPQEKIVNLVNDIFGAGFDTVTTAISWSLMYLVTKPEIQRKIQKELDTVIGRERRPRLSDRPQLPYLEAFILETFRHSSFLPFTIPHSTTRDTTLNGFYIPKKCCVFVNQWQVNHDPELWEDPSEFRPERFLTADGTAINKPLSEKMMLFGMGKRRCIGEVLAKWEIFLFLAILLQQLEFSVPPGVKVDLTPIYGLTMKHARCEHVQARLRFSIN
Briefly: Inhibition of CYP1A2. Type of data set: ADME.
`Cc1ncsc1C(=O)N(Cc1cc(=O)[nH]c2c(F)cccc12)c1cccc(Cl)c1` had a concentration for a half-maximal effect (EC50) above 100000 nM.
In turn, `Cc1ncsc1C(=O)N(Cc1c[n+]([O-])cc2c(F)c(F)ccc12)c1cccc(Cl)c1` returned an EC50 above 100000 nM.
The same measure, in the same setting: the same measure for `Cn1cncc1C(=O)N(Cc1cc(=O)[nH]c2c(F)c(F)ccc12)c1cccc(Cl)c1`: 95000 nM.
Take `CC(C)C(=O)N(Cc1cc(=O)[nH]c2c(F)cccc12)c1cccc(Cl)c1`: the EC50 was above 100000 nM.
On to `Cc1ncsc1C(=O)N(Cc1cc(=O)[nH]c2c(F)c(F)ccc12)c1cccc(Cl)c1`, for which the EC50 amounted to 52000 nM.
In turn, `CC1=C(C(=O)N(Cc2cc(=O)[nH]c3c(F)c(F)ccc23)c2cccc(Cl)c2)CNCC1` had a concentration giving a half-maximal response (EC50) above 100000 nM.

A further data set concerns the target Nitric oxide synthase 1 (Homo sapiens, UniProt P29475). Briefly: Inhibition of human nNOS expressed in HEK293 cells assessed as NO production by transient transfection assay. Type of data set: cell-based.
As to `Cc1ncsc1C(=O)N(Cc1cc(=O)[nH]c2c(F)cccc12)c1cccc(Cl)c1`, the concentration giving a half-maximal response (EC50) was 2300 nM.
For the molecule `Cc1ncsc1C(=O)N(Cc1c[n+]([O-])cc2c(F)c(F)ccc12)c1cccc(Cl)c1`, the EC50 was determined as 3200 nM.
For the molecule `Cn1cncc1C(=O)N(Cc1cc(=O)[nH]c2c(F)c(F)ccc12)c1cccc(Cl)c1`, the 50% effective concentration (EC50) turned out to be 70 nM.
As to `CC(C)C(=O)N(Cc1cc(=O)[nH]c2c(F)cccc12)c1cccc(Cl)c1`, the half-maximal effective concentration (EC50) came out at 2900 nM.
Consider `Cc1ncsc1C(=O)N(Cc1cc(=O)[nH]c2c(F)c(F)ccc12)c1cccc(Cl)c1`, for which the half-maximal effective concentration (EC50) was determined as 120 nM.
`CC1=C(C(=O)N(Cc2cc(=O)[nH]c3c(F)c(F)ccc23)c2cccc(Cl)c2)CNCC1`: the EC50 worked out at 290 nM.

A further data set deals with T2, Nitric oxide synthase, inducible (Mus musculus, UniProt P29477).
T2 sequence (P29477 whole entry): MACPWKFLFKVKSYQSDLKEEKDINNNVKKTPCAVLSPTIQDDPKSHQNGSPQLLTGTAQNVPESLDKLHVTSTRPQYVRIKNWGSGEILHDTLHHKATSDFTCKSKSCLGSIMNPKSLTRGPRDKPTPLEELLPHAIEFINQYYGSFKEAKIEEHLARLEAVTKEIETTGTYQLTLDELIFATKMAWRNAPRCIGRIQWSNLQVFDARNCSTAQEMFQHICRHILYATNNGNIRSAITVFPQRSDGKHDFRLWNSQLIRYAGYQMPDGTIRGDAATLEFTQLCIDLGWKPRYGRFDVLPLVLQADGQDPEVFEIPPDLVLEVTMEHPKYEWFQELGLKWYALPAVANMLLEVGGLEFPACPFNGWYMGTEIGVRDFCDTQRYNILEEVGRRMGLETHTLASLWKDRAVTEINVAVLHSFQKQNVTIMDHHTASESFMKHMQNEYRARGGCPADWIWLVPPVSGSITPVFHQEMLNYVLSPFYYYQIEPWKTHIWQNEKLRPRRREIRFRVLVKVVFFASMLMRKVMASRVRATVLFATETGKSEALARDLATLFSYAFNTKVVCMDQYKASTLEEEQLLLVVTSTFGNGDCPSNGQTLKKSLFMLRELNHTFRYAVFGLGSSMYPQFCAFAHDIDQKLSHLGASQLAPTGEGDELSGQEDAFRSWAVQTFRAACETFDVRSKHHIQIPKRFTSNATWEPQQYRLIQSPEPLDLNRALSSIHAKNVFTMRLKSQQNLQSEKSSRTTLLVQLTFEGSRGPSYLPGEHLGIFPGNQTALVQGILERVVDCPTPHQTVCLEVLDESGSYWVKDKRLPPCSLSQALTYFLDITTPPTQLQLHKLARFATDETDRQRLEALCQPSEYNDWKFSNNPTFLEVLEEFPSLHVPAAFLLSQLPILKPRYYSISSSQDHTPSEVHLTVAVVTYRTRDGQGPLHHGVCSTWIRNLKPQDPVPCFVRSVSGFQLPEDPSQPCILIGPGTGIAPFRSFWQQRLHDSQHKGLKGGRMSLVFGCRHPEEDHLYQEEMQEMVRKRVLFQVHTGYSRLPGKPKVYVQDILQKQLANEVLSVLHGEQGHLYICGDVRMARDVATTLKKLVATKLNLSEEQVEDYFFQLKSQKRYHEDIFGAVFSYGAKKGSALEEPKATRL
Briefly: Inhibition of mouse iNOS expressed in HEK293 cells assessed as NO production in by transient transfection assay. Format: cell-based. The method, boiled down:
(§2)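 HEK293 cells grown to ~70% confluence in DMEM/10% FBS with pen/strep. Cells transiently transfected with 10 µg human or murine iNOS plasmid (Fugene 6), 4 h at 37 °C, 10% CO2. Trypsinized, plated at 5 × 10⁵ cells/mL and dosed at once; 1400W 100 µM final as positive control. After 18 h, NO read as DAN fluorescence (10 µg/mL, 20 min RT, then NaOH). EC50 from 3 runs, 10-point curves, n = 8/point.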
Consider `Cc1ncsc1C(=O)N(Cc1cc(=O)[nH]c2c(F)cccc12)c1cccc(Cl)c1`, for which the EC50 is 120 nM.
Regarding `Cc1ncsc1C(=O)N(Cc1c[n+]([O-])cc2c(F)c(F)ccc12)c1cccc(Cl)c1`, the EC50 was determined as 74 nM.
Regarding `Cn1cncc1C(=O)N(Cc1cc(=O)[nH]c2c(F)c(F)ccc12)c1cccc(Cl)c1`, the 50% effective concentration (EC50) is 14 nM.
In the case of `CC(C)C(=O)N(Cc1cc(=O)[nH]c2c(F)cccc12)c1cccc(Cl)c1`, the 50% effective concentration (EC50) was found to be 2700 nM.
With `Cc1ncsc1C(=O)N(Cc1cc(=O)[nH]c2c(F)c(F)ccc12)c1cccc(Cl)c1`, the EC50 amounted to 32 nM.
Still for that read-out and setting: with `CC1=C(C(=O)N(Cc2cc(=O)[nH]c3c(F)c(F)ccc23)c2cccc(Cl)c2)CNCC1` the figure was 57 nM.

The next data set concerns Mus musculus. Briefly: Reduction of plasma nitrate level in LPS-challenged BALB/c mouse at 30 mg/kg, po. Type of data set: functional. Details: scale not given: the % may be the effect or the level left. In outline:
as §1
`Cc1ncsc1C(=O)N(Cc1cc(=O)[nH]c2c(F)cccc12)c1cccc(Cl)c1` had an Activity of 90%.
The molecule `Cc1ncsc1C(=O)N(Cc1c[n+]([O-])cc2c(F)c(F)ccc12)c1cccc(Cl)c1` registered an Activity of 10%.
With `Cn1cncc1C(=O)N(Cc1cc(=O)[nH]c2c(F)c(F)ccc12)c1cccc(Cl)c1`, the Activity is 95%.
Take `CC(C)C(=O)N(Cc1cc(=O)[nH]c2c(F)cccc12)c1cccc(Cl)c1`: the Activity is listed as 6%.
On to `Cc1ncsc1C(=O)N(Cc1cc(=O)[nH]c2c(F)c(F)ccc12)c1cccc(Cl)c1`, for which the Activity turned out to be 62%.
Same read-out and setting: the same measure for `CC1=C(C(=O)N(Cc2cc(=O)[nH]c3c(F)c(F)ccc23)c2cccc(Cl)c2)CNCC1`: 95%.

For another data set, the target named is Nitric oxide synthase, inducible (Homo sapiens, UniProt P35228). The data set can be described thus: Inhibition of human iNOS expressed in HEK293 cells assessed as NO production by transient transfection assay. Format: cell-based. The method, boiled down: as §2
Chain of Nitric oxide synthase, inducible (Homo sapiens, UniProt P35228) (P35228 whole entry): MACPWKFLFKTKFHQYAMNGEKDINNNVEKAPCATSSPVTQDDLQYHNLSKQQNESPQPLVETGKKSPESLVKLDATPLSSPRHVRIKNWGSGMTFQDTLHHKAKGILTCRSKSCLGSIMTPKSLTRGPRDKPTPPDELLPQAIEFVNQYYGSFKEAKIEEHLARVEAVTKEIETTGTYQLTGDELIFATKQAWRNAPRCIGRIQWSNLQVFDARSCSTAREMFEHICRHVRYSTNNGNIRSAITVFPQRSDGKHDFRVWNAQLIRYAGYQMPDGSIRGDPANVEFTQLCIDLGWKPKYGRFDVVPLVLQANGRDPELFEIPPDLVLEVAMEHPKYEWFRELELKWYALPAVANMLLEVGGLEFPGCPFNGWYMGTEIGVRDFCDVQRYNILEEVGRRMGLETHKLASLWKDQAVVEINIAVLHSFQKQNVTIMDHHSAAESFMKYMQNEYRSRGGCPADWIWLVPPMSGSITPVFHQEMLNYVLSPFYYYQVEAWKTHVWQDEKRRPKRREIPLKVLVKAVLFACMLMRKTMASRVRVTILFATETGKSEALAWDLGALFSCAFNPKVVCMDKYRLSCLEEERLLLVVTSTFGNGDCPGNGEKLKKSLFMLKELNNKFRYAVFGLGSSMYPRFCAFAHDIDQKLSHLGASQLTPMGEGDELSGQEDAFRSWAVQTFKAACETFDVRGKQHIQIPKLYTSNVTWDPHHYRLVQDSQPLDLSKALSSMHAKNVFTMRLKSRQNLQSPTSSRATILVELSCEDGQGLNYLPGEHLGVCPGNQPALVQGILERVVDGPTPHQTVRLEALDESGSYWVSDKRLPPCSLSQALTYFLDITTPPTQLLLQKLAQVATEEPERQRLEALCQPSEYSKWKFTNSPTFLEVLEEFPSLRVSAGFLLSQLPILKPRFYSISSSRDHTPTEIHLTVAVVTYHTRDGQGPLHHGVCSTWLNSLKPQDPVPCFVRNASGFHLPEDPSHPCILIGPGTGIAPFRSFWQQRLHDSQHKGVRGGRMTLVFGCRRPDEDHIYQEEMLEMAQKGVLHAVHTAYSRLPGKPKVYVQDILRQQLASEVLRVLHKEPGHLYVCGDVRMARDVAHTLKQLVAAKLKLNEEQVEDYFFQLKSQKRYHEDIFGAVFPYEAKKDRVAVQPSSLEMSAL
For `Cc1ncsc1C(=O)N(Cc1cc(=O)[nH]c2c(F)cccc12)c1cccc(Cl)c1`, the EC50 was found to be 11 nM.
For `Cc1ncsc1C(=O)N(Cc1c[n+]([O-])cc2c(F)c(F)ccc12)c1cccc(Cl)c1`, the EC50 came to 19 nM.
As for `Cn1cncc1C(=O)N(Cc1cc(=O)[nH]c2c(F)c(F)ccc12)c1cccc(Cl)c1`, the half-maximal effective concentration (EC50) is 3 nM.
On the same count and under the same terms, with `CC(C)C(=O)N(Cc1cc(=O)[nH]c2c(F)cccc12)c1cccc(Cl)c1` the figure was 160 nM; with `Cc1ncsc1C(=O)N(Cc1cc(=O)[nH]c2c(F)c(F)ccc12)c1cccc(Cl)c1`, 2 nM; with `CC1=C(C(=O)N(Cc2cc(=O)[nH]c3c(F)c(F)ccc23)c2cccc(Cl)c2)CNCC1`, 11 nM.
